Results as given in ChEMBL document CHEMBL3352470, “New ent-kauranes from the fruits of Annona glabra and their inhibitory nitric oxide production in LPS-stimulated RAW264.7 macrophages” (Bioorg Med Chem Lett, 2015).

Assays:
RAW264.7 [1] = experiment: Cytotoxicity against mouse RAW264.7 cells at 30 uM by MTT assay relative to control; type: cell-based; conditions: raw264.7, 30 µM
RAW264.7 [2] = experiment: Inhibition of LPS-induced nitric oxide production in mouse RAW264.7 cells after 24 hrs by Griess assay relative to vehicle-treated control; type: functional, cell-based; conditions: RAW264.7, 24 h
How it was run: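 RAW 264.7 cells were seeded at 5×10^5 cells/mL. After 3 h they were pretreated with compound at a series of concentrations chosen from the screening results, then stimulated 24 h with 1 µg/mL LPS. Nitrite in the supernatant was read by the Griess reaction. IC50 came from the dose-dependent inhibition. Dexamethasone was the positive control.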

RAW264.7 [3] = experiment: Inhibition of LPS-induced nitric oxide production in mouse RAW264.7 cells at 30 uM after 24 hrs by Griess assay relative to vehicle-treated control; type: functional; conditions: RAW264.7, 24 h
How it was run: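 RAW 264.7 cells were seeded at 5×10^5 cells/mL. After 3 h they were pretreated with compound at 3, 10 and 30 µM, then 1 µg/mL LPS was added for 24 h. Supernatant nitrite was measured by the Griess reaction. Controls were unstimulated cells, LPS alone and dexamethasone. Values are mean ± SD of three independent experiments.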

SMILES	Activity (RAW264.7 [1])	IC50 (RAW264.7 [2])	inhibition at 30 µM (RAW264.7 [3])
C[C@@]12CCC[C@@](C)(C(=O)O[C@@H]3O[C@H](CO)[C@@H](O)[C@H](O)[C@H]3O)[C@H]1C[C@H](O)[C@@]13C[C@@H](CC[C@@H]21)[C@@H](CO)C3	Non-toxic	> 30 µM	–
C[C@@]12CCC[C@@](C)(C=O)[C@H]1CC[C@@]13C[C@@H](CC[C@H]12)[C@](O)(CO)C3	Non-toxic	0.32 µM	90%
CC1(C)CCC[C@]2(C)[C@@H]1CC[C@@]13C[C@@H](CC[C@H]12)[C@@](O)(CO)C3	Non-toxic	17.1 µM	70.4%
C[C@@]12CCC[C@@](C)(C(=O)O[C@@H]3O[C@H](CO)[C@@H](O)[C@H](O)[C@H]3O)[C@H]1C[C@H](O)[C@]13C=C(CO)[C@H](CC[C@@H]21)C3	Non-toxic	0.01 µM	90%
C[C@@]12CCC[C@@](C)(C(=O)O)[C@H]1CC[C@@]13C[C@@H](CC[C@H]12)[C@](O)(CO)C3	Non-toxic	14.3 µM	70.4%
CC1(C)CCC[C@]2(C)[C@@H]1CC[C@@]13C[C@@H](CC[C@H]12)[C@](O)(CO)C3	Non-toxic	6.2 µM	70.4%
C[C@@]12CCC[C@@](C)(C(=O)O[C@@H]3O[C@H](CO)[C@@H](O)[C@H](O)[C@H]3O)[C@H]1CC[C@@]13C[C@@H](CC[C@H]12)[C@@](O)(CO)C3	Non-toxic	> 30 µM	–
C[C@@]12CCC[C@@](C)(C(=O)O)[C@H]1C[C@H](O)[C@@]13C[C@@H](CC[C@@H]21)[C@@](O)(CO)C3	Non-toxic	0.39 µM	90%
